Compounds with a hit are over-represented: about 3.7% of the library has one in this group of screens.
KCNQ1 inh – human KCNQ1 channel inhibition; P51787; CHO-K1 KCNQ1, FluxOR thallium flux fluorescence; active compounds read high; 310,000 tested, 1.3% active; B-score at 10 µM;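 active means compounds whose thallium flux B-score, printed positive for inhibition, exceeds three library SD while starting fluorescence stays within three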;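 further: channel opened by potassium depolarization with thallium stimulus after 20 min compound exposure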
Kir21 block – blocks the mouse Kir2.1 inward-rectifier potassium channel. P35561. HEK293-Kir2.1, FluxOR thallium flux fluorescence; active compounds read low. B-score at 10 µM. 310,000 tested, 0.85% active. AID 1672;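 active means fluorescence ratio B-score at or below minus 3 SD of library scores, with starting-brightness B-score within 2 SD, cut at about -4.2 in these data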;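 further: channel flux triggered by added potassium and thallium sulfate stimulus; B-score of peak minus minimum fluorescence over baseline after thallium stimulus; more negative B-score means stronger Kir2.1 block with less thallium influx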
KCNQ1 act – potentiates or activates the human KCNQ1 potassium channel; P51787; CHO-K1 KCNQ1, thallium flux FluxOR fluorescence; active compounds read high; B-score at 10 µM; 310,000 tested, 0.35% active;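 active means fluorescence ratio B-score, a plate-corrected score, at least three library SD, with initial intensity B-score within 5 SD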
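assay system = KCNQ1-transfected CHO-K1 cells | medium = assay buffer with matched DMSO | probe or stimulus = depolarizing K+/Tl+ stimulus, K2SO4 and Tl2SO4 each 12.5 mM in 5x stock | dosing = single dose | incubation = dye 90 min, compound 20 min, room temperature | detection = kinetic FluxOR fluorescence, 10 s baseline plus 110 s post-stimulus | evaluation = ratio B score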
KCNK3 block – human KCNK3 channel inhibition, primary screen. O14649. CHO-KCNK3 thallium flux, FluxOR fluorescence; active compounds read low. B-score at 10 µM. 340,000 tested, 0.84% active. AID 602410;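 active means B-score under library mean minus 4 SD, starting fluorescence ratio at most library mean plus 5 SD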;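 further: more negative B-score means stronger inhibition of thallium flux through KCNK3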
Target sequence (O14649 whole entry, looked up): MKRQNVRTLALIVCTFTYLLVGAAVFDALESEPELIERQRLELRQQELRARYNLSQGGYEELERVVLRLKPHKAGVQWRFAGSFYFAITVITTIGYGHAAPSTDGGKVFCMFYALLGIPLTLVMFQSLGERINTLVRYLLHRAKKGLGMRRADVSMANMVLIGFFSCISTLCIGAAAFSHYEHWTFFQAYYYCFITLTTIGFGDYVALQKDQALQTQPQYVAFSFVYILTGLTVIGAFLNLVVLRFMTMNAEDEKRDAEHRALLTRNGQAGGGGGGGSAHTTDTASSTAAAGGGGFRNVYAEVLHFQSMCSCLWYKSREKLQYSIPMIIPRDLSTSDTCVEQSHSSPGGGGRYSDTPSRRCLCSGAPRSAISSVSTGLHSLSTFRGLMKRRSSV
hERG protect – hERG (human) protection from proarrhythmic block; 310,000 tested, 0.51% active; Q12809; activation (rescue from dofetilide block), less the hit threshold, % at 10 µM; CHO-hERG, FluxOR thallium flux, dofetilide IC70 present;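 active means activation above the mean of controls blocked by dofetilide plus 5 SD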;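 further: thallium influx through hERG after potassium depolarization seen as dye fluorescence rise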
KCNK9 inh – blocks the human KCNK9 two-pore domain potassium channel; 310,000 tested, 1.2% active; HEK293 KCNK9, FluxOR thallium flux fluorescence; active compounds read low; B-score at 10 µM; Q9NPC2;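 active means ratio B-score over 3 SD below the library mean, with starting fluorescence within 5 SD of its mean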;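 further: negative B-score means less thallium flux so channel inhibition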
KCNK9 inh conf – confirmation of human KCNK9 potassium channel inhibitors. shares compounds with KCNK9 inh. HEK293 KCNK9 cells, FluxOR thallium flux fluorescence. inhibition, % at 10 µM. 4,900 tested, 43% active;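 active means thallium signal inhibited by more than 5 SD of the compound-free buffer control wells, on both duplicate plates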;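 further: 0% = assay buffer control wells without compound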
Kir2-1 spec – tests whether KCNK9 modulators also affect mouse Kir2.1; inhibition, % at 10 µM; 4,900 tested, 4% active; shares compounds with KCNK9 inh; Kir2.1 cells, FluxOR thallium flux fluorescence;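 active means thallium signal drop more than 5 SD beyond the mean of the no-compound control wells, seen in both duplicate plates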;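 further: signal is fluorescence rise after thallium addition divided by baseline fluorescence; plate controls were assay buffer only for no effect and full block by chlorpromazine control for full effect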
HEK293 Tl ctr – second counter-screen for KCNK9 modulators: effect in non-induced cells; non-induced KCNK9-HEK293, FluxOR thallium flux; inhibition, % at 10 µM; shares compounds with KCNK9 inh; 4,900 tested, 40% active;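 active means thallium signal drop beyond 5 SD of the untreated control mean, on both duplicate plates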;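 further: plate controls were buffer only IC0 wells for no effect and SID17386958 at its maximal inhibitory level for full effect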
Numbers without * were called inactive; i = inactive; x = no result given.

SMILES	KCNQ1 inh	Kir21 block	KCNQ1 act	KCNK3 block	hERG protect	KCNK9 inh	KCNK9 inh conf	Kir2-1 spec	HEK293 Tl ctr
O=C(Nc1cnn(Cc2ccc(F)cc2)c1)c1cnn2c(C(F)F)cc(-c3ccccc3)nc12	i	-0.46	i	i	-10	-13*	50%*	i	36%*
Cc1cc(Br)ccc1S(=O)(=O)NCc1ccccc1	i	-2.4	i	i	-11	i	x	x	x
Cc1sc(NC(=O)c2ccco2)c(C(c2cccnc2)N2CCC(C)CC2)c1C (stereo not drawn)	9*	-0.03	i	i	-9	-14*	66%*	i	42%*
Cc1noc(C)c1COc1ccccc1C(=O)N(C)Cc1ccc(C(C)(C)C)cc1	x	x	x	i	x	x	x	x	x
CCc1ccc(/C(C)=N/NS(=O)(=O)c2ccc(OC)cc2)s1	i	1.7	i	i	-7	i	x	x	x
COCCN(CC(=O)Nc1cccc(C)c1C)C(=O)c1ccc2ccccc2n1	x	x	x	i	x	x	x	x	x
O=C(COc1ccccc1)Nc1ccccc1N1CCN(c2ccc(F)cc2)CC1	i	-0.28	i	i	-3	-8.6*	i	i	28%*
CCCCOc1ccc(/C=N/NC(=O)c2csc(C)c2C)cc1	i	0.83	i	i	-3	i	i	i	i
O=C(Nc1ccccn1)c1ccc(Cl)c([N+](=O)[O-])c1	i	0.09	i	i	-9	i	x	x	x
Cc1ccc(C)c(NS(=O)(=O)c2cc(C(=O)Nc3ccccc3-c3ccccc3)ccc2Cl)c1	i	-0.03	i	i	-2	-13*	39%*	i	32%*
COc1ccc(OC)c(-c2oc3ccccc3c(=O)c2O)c1	i	0.64	i	i	-8	i	x	x	x
CCOc1ccc(N2C(=O)c3cccnc3C2Nc2ccc(C)cc2)cc1 (stereo not drawn)	i	1.2	i	i	-7	i	i	i	i
COc1ccc(NC(=O)c2cc(-c3cccnc3)nc3ccc(C)cc23)cc1OC	x	x	x	i	x	x	x	x	x
COc1ccc(Br)cc1C(=O)Nc1cccc(NC(=O)c2ccco2)c1	i	0.01	i	i	-21	-18*	59%*	i	i
CCOC(=O)Cc1c(C)nc2c(-c3ccccc3)c(C)nn2c1C	i	-0.45	i	i	-6	i	i	i	i
O=C(c1ccc(Cl)cc1)C1CCN(CC(=O)N2CCCCC2)CC1	i	0.65	i	i	-5	i	x	x	x
Cc1ccc(-c2nc(C(=O)NCC3CCCO3)cc3c2[nH]c2ccccc23)cc1 (stereo not drawn)	12*	-1.2	i	i	-38	-17*	65%*	i	33%*
O=C(Nc1cccc(-c2csc(Nc3ccccc3)n2)c1)c1ccccc1	i	1.5	i	i	-19	i	i	i	i
COc1ccc(C)cc1N(C(=O)COc1ccccc1)c1nc2ccccc2s1	i	0.94	i	i	-8	i	x	x	x
O=C(NNC(=O)C1[C@H]2CCCC[C@@H]12)Nc1cccc2ccccc12 (stereo partly drawn)	i	0.72	i	i	-5	i	x	x	x
Cc1cc(C)n(CC(O)CN2c3ccccc3Sc3ccccc32)n1 (stereo not drawn)	6*	-3.9	i	i	-11	i	i	i	i
O=C(Cc1ccccc1)NNc1c2ccccc2nc2ccccc12	i	-0.66	i	i	-10	i	x	x	x
CCOc1ccccc1NC(=O)COC(=O)C(CC)c1ccccc1 (stereo not drawn)	i	-3.2	i	i	-6	i	x	x	x
COCCN(CC(=O)Nc1ccccc1C(F)(F)F)C(=O)/C=C/c1cc(Cl)c2c(c1)OCCO2	x	x	x	i	x	x	x	x	x
COc1ccc(-c2ocnc2C(=O)Nc2ccccc2N2CCCCC2)cc1	i	-0.06	i	i	-8	-9.3*	i	i	28%*
SMILES	KCNQ1 inh	Kir21 block	KCNQ1 act	KCNK3 block	hERG protect	KCNK9 inh	KCNK9 inh conf	Kir2-1 spec	HEK293 Tl ctr
Cc1cccn2cc(CSc3nnc(Nc4ccc(C(C)C)cc4)s3)nc12	i	-0.06	i	i	-5	i	i	i	i
COc1ccc(C(=O)COC(=O)c2ccccc2O)c(OC)c1	x	x	x	i	x	x	x	x	x
O=C(OCc1ccc(Cl)cc1)c1cccnc1Cl	i	0.73	i	i	-3	i	x	x	x
Cn1cc([N+](=O)[O-])c(C(=O)N/N=C\c2c[nH]c3ccccc23)n1	i	-0.26	i	i	-3	i	x	x	x
S=c1[nH]nc(-c2cccs2)n1/N=C/c1cn(-c2ccccc2)nc1-c1ccccc1	i	1.2	i	i	-4	i	i	i	i
CC1CN(c2nc3ccccc3cc2-c2ccccc2)CC(C)O1 (stereo not drawn)	i	-0.34	i	i	-11	i	i	i	i
O=C1CCN(Cc2cccnc2)CCN1[C@H](CO)Cc1ccccc1	i	2.4	i	i	2	i	x	x	x
C=CCNCCOc1ccccc1-c1ccccc1	i	-1.3	i	i	-3	i	x	x	x
Cc1ccc(C)c2nc3sc(C(=O)N4CCOCC4)c(N)c3cc12	i	-1.7	i	i	-16	i	x	x	x
CC1(c2ccc(OC(F)F)cc2)NC(=O)N(CC(=O)Nc2ccc3c(c2)OCO3)C1=O (stereo not drawn)	i	-1.1	13*	i	-16	-9.8*	i	i	31%*
Cc1ccc(S[C@@H](CCN2CC[C@H](C)CCC2=O)c2ccccc2)cc1	i	-1.2	i	i	-7	-9.4*	66%*	i	34%*
CCCCN(C(=O)Cc1ccc2c(c1)OCCO2)c1c(N)n(CCC)c(=O)[nH]c1=O	x	x	x	i	x	x	x	x	x
CC1=C(C(=O)OCc2ccccc2)C(c2cccs2)N2C(=O)CCSC2=N1 (stereo not drawn)	i	-0.65	i	i	-20	i	x	x	x
S=C(N/N=C/c1ccc(Br)cc1)N1CCCCC1	i	2.1	i	i	-5	i	x	x	x
CCCCSc1nnc(-c2ccccc2)c2ccccc12	i	-1.1	i	i	-17	-15*	38%*	i	42%*
